Results reported in ChEMBL document CHEMBL3526055, “Human metabolism of lapatinib, a dual kinase inhibitor: implications for hepatotoxicity” (Drug Metab Dispos, 2012).
Values belong to the compound of their own block, whether it stands above or below them.

Assays:
Format in all cases: ADME, organism-based
Plasma [1] = assay: Drug level in healthy human plasma treated with [14C]lapatinib at 250 mg, po administered as single dose by LC-MS/MS method; details: in vivo
Summary of the method: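 Healthy volunteers (n=6) received a single 250 mg oral aqueous suspension of unlabeled plus [14C]-drug (89.1 μCi), fasted 10 h predose to ~4 h postdose. Samples were collected for 168 h. Plasma was extracted from 25 µl by protein precipitation with an isotope-labeled internal standard and quantified by validated LC/MS/MS over 5 to 5000 ng/ml. Medians were reported.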

[2] = Drug level in healthy human feces treated with [14C]lapatinib at 250 mg, po administered as single dose by LC-MS/MS method; details: in vivo
Plasma [3] = assay: Drug metabolism in healthy human plasma assessed as (Z)-5-(4-(3-chloro-4-(3-fluorobenzyloxy)phenylamino)quinazolin-6-yl)furan-2-carbaldehyde oxime formation at 250 mg, po administered as single dose by LC-MS/MS method; details: in vivo
Summary of the method: (§1)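 Pooled plasma from subjects given a single 250 mg oral [14C] suspension was extracted (>90% recovery) and run on a C18 HPLC column at 45 °C. Positive-ion ESI single-quadrupole LC/MS used full scan m/z 100 to 900, with UV at 277 nm. Faeces were extracted with ethanol:acetonitrile:sample (3:3:1) for radio-HPLC profiling with off-line LSC fractions and nanoelectrospray MS.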

Plasma [4] = assay: Drug metabolism in healthy human plasma assessed as 1-(5-(4-(3-chloro-4-(3-fluorobenzyloxy)phenylamino)quinazolin-6-yl)furan-2-yl)-N-(2-(methylsulfonyl)ethylidene)methanamine oxide formation at 250 mg, po administered as single dose by LC-MS/MS method; details: in vivo; summary of the method: as §1
[5] = Drug recovery in healthy human feces at 250 mg, po administered as single dose after 0 to 120 hrs; details: read-out: Drug recovery
Summary of the method: (§2)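 Six healthy subjects (3 male, 3 female) received a single 250 mg oral [14C] suspension. Urine was collected in intervals and faeces were collected up to 168 h postdose. Faeces were homogenized as a water slurry and triplicate ~0.2 g aliquots combusted. Urine and plasma were counted directly by LSC with quench and background correction. Results are reported as median % of dose.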

Plasma [6] = assay: Drug metabolism in healthy human plasma assessed as (E)-5-(4-(3-chloro-4-(3-fluorobenzyloxy)phenylamino)quinazolin-6-yl)furan-2-carbaldehyde oxime formation at 250 mg, po administered as single dose by LC-MS/MS method; details: in vivo; summary of the method: as §1
Plasma [7] = assay: Drug metabolism in healthy human plasma assessed as N-(3-chloro-4-(3-fluorobenzyloxy)phenyl)-6-(5-((hydroxy(2-(methylsulfonyl)ethyl)amino)methyl)furan-2-yl)quinazolin-4-amine formation at 250 mg, po administered as single dose by LC-MS/MS method; details: in vivo; summary of the method: as §1
[8] = Drug recovery in healthy human urine at 250 mg, po administered as single dose; details: read-out: Drug recovery; summary of the method: as §2
[9] = Drug recovery in healthy human feces at 250 mg, po administered as single dose after 0 to 48 hrs; details: read-out: Drug recovery; summary of the method: as §2
Plasma [10] = assay: Drug metabolism in healthy human plasma assessed as 5-(4-(3-chloro-4-(3-fluorobenzyloxy)phenylamino)quinazolin-6-yl)furan-2-carboxylic acid formation at 250 mg, po administered as single dose by LC-MS/MS method; details: in vivo; summary of the method: as §1
Plasma [11] = assay: Drug recovery in healthy human plasma at 250 mg, po administered as single dose; details: in vivo
[12] = Drug recovery in healthy female human feces at 250 mg, po administered as single dose; details: read-out: Drug recovery; summary of the method: as §2
[13] = Drug recovery in healthy human urine at 250 mg, po administered as single dose after 0 to 120 hrs; details: read-out: Drug recovery; summary of the method: as §2
[14] = Drug recovery in healthy human feces at 250 mg, po administered as single dose after 0 to 144 hrs; details: read-out: Drug recovery; summary of the method: as §2
[15] = Drug recovery in healthy human feces at 250 mg, po administered as single dose after 0 to 24 hrs; details: read-out: Drug recovery; summary of the method: as §2
Homo sapiens = assay: Total drug recovery in healthy human at 250 mg, po administered as single dose after 0 to 168 hrs; details: in vivo; summary of the method: as §2
[16] = Drug metabolism in healthy human feces assessed as 6-(5-(aminomethyl)furan-2-yl)-N-(3-chloro-4-(3-fluorobenzyloxy)phenyl)quinazolin-4-amine formation at 250 mg, po administered as single dose by LC-MS/MS method; details: in vivo; summary of the method: as §1
[17] = Drug recovery in healthy human urine at 250 mg, po administered as single dose after 0 to 168 hrs; details: read-out: Drug recovery; summary of the method: as §2
Plasma [18] = assay: Drug metabolism in healthy human plasma assessed as 2-chloro-4-(6-(5-((2-(methylsulfonyl)ethylamino)methyl)furan-2-yl)quinazolin-4-ylamino)phenol formation at 250 mg, po administered as single dose by LC-MS/MS method; details: in vivo; summary of the method: as §1
[19] = Drug recovery in healthy human urine at 250 mg, po administered as single dose after 0 to 24 hrs; details: read-out: Drug recovery; summary of the method: as §2
[20] = Drug recovery in healthy human urine at 250 mg, po administered as single dose after 0 to 96 hrs; details: read-out: Drug recovery; summary of the method: as §2
Plasma [21] = assay: Drug metabolism in healthy human plasma assessed as 5-(4-(3-chloro-4-(3-fluorobenzyloxy)phenylamino)quinazolin-6-yl)furan-2-carbaldehyde formation at 250 mg, po administered as single dose by LC-MS/MS method; details: in vivo; summary of the method: as §1
[22] = Drug recovery in healthy human feces at 250 mg, po administered as single dose after 0 to 96 hrs; details: read-out: Drug recovery; summary of the method: as §2
[23] = Drug recovery in healthy human urine at 250 mg, po administered as single dose after 0 to 48 hrs; details: read-out: Drug recovery; summary of the method: as §2
[24] = Drug recovery in healthy human feces at 250 mg, po administered as single dose after 0 to 168 hrs; details: read-out: Drug recovery; summary of the method: as §2
Plasma [25] = assay: Drug metabolism in healthy human plasma assessed as N-((5-(4-(3-chloro-4-(3-fluorobenzyloxy)phenylamino)quinazolin-6-yl)furan-2-yl)methylene)-2-(methylsulfonyl)ethanamine oxide formation at 250 mg, po administered as single dose by LC-MS/MS method; details: in vivo; summary of the method: as §1
[26] = Drug recovery in healthy human urine at 250 mg, po administered as single dose after 0 to 144 hrs; details: read-out: Drug recovery; summary of the method: as §2
[27] = Total drug recovery in healthy female human at 250 mg, po administered as single dose; details: in vivo, read-out: Drug recovery; summary of the method: as §2
[28] = Drug recovery in healthy male human feces at 250 mg, po administered as single dose; details: read-out: Drug recovery; summary of the method: as §2
[29] = Drug level in healthy human feces at 250 mg, po administered as single dose by LC-MS/MS method; details: read-out: Drug uptake
[30] = Drug recovery in healthy male human urine at 250 mg, po administered as single dose; details: read-out: Drug recovery; summary of the method: as §2
[31] = Drug recovery in healthy female human urine at 250 mg, po administered as single dose; details: read-out: Drug recovery; summary of the method: as §2
[32] = Total drug recovery in healthy male human at 250 mg, po administered as single dose; details: in vivo, read-out: Drug recovery; summary of the method: as §2
[33] = Drug recovery in healthy human urine at 250 mg, po administered as single dose after 0 to 72 hrs; details: read-out: Drug recovery; summary of the method: as §2
[34] = Total drug recovery in healthy human at 250 mg, po administered as single dose; details: in vivo, read-out: Drug recovery; summary of the method: as §2
Plasma [35] = assay: Drug metabolism in healthy human plasma assessed as 4-(3-chloro-4-hydroxyphenylamino)-6-(5-((2-(methylsulfonyl)ethylamino)methyl)furan-2-yl)quinazolin-2-ol formation at 250 mg, po administered as single dose by LC-MS/MS method; details: in vivo; summary of the method: as §1
[36] = Drug recovery in healthy human feces at 250 mg, po administered as single dose after 0 to 72 hrs; details: read-out: Drug recovery; summary of the method: as §2

Compound: O/N=C\c1ccc(-c2ccc3ncnc(Nc4ccc(OCc5cccc(F)c5)c(Cl)c4)c3c2)o1
Drug metabolism (Plasma [1]): metabolite_detected

Compound: CS(=O)(=O)CCN(O)Cc1ccc(-c2ccc3ncnc(Nc4ccc(OCc5cccc(F)c5)c(Cl)c4)c3c2)o1
Drug metabolism (Plasma [1]): metabolite_detected

Compound: O=C(O)c1ccc(-c2ccc3ncnc(Nc4ccc(OCc5cccc(F)c5)c(Cl)c4)c3c2)o1
Drug metabolism (Plasma [1]): metabolite_detected | Drug uptake [2]: 14%

Compound: CS(=O)(=O)CCNCc1ccc(-c2ccc3ncnc(Nc4ccc(O)c(Cl)c4)c3c2)o1
Drug uptake [2]: 3.9%

Compound: CS(=O)(=O)CC[n+]1cc([O-])ccc1-c1ccc2ncnc(Nc3ccc(OCc4cccc(F)c4)c(Cl)c3)c2c1
Drug metabolism [2]: metabolite_detected

The next lines start with the values.

Drug metabolism (Plasma [1]): metabolite_detected
Compound: O=Cc1ccc(-c2ccc3ncnc(Nc4ccc(OCc5cccc(F)c5)c(Cl)c4)c3c2)o1

Drug metabolism [2]: metabolite_detected
Compound: NCc1ccc(-c2ccc3ncnc(Nc4ccc(OCc5cccc(F)c5)c(Cl)c4)c3c2)o1

Drug metabolism (Plasma [1]): metabolite_detected
Compound: O/N=C/c1ccc(-c2ccc3ncnc(Nc4ccc(OCc5cccc(F)c5)c(Cl)c4)c3c2)o1

Drug metabolism (Plasma [3]): metabolite_detected | Drug metabolism (Plasma [4]): metabolite_detected | dose excreted [5]: 90.8% | Drug metabolism (Plasma [6]): metabolite_detected | Drug metabolism (Plasma [7]): metabolite_detected | dose excreted [8]: 1.15% | dose excreted [9]: 45.3% | Drug metabolism (Plasma [10]): metabolite_detected | Drug recovery (Plasma [11]): > 90% | dose excreted [12]: 89.9% | dose excreted [13]: 1.16% | dose excreted [14]: 91.4% | dose excreted [15]: 10.5% | Drug recovery (Homo sapiens): 93.1% | Drug metabolism [16]: metabolite_detected | dose excreted [17]: 1.16% | Drug metabolism (Plasma [18]): metabolite_not_detected | dose excreted [19]: 1.01% | dose excreted [20]: 1.16% | Drug metabolism (Plasma [21]): metabolite_detected | dose excreted [22]: 78.4% | dose excreted [23]: 1.16% | dose excreted [24]: 91.8% | Drug metabolism (Plasma [25]): metabolite_detected | dose excreted [26]: 1.16% | dose excreted [27]: 91.5% | dose excreted [28]: 93.6% | dose excreted [29]: 27% | dose excreted [30]: 1% | dose excreted [31]: 1.3% | dose excreted [32]: 94.6% | dose excreted [33]: 1.16% | dose excreted [34]: 93% | Drug metabolism (Plasma [35]): metabolite_not_detected | dose excreted [36]: 74.9%
Compound: CS(=O)(=O)CCNCc1ccc(-c2ccc3ncn[14c](Nc4ccc(OCc5cccc(F)c5)c(Cl)c4)c3c2)o1.Cc1ccc(S(=O)(=O)O)cc1.O

Drug uptake [2]: 3.3%
Compound: CS(=O)(=O)CCNCc1ccc(-c2ccc3nc(O)nc(Nc4ccc(O)c(Cl)c4)c3c2)o1

Drug uptake [2]: 6.3%
Compound: Oc1ccc(-c2ccc3ncnc(Nc4ccc(OCc5cccc(F)c5)c(Cl)c4)c3c2)nc1

Drug metabolism (Plasma [1]): metabolite_detected
Compound: CS(=O)(=O)C/C=[N+](/[O-])Cc1ccc(-c2ccc3ncnc(Nc4ccc(OCc5cccc(F)c5)c(Cl)c4)c3c2)o1

Drug metabolism (Plasma [1]): metabolite_detected
Compound: CS(=O)(=O)CC/[N+]([O-])=C/c1ccc(-c2ccc3ncnc(Nc4ccc(OCc5cccc(F)c5)c(Cl)c4)c3c2)o1
